Key:
[1] = tested on: Mus musculus; test: Antitumor activity against ip implanted syngeneic L1210 leukemia in mouse after ip administration of 60 mg/kg for 5 days expressed as increase in mean life span; type: functional; conditions: 120 h, route intraperitoneal
In short: (§1)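 Drug was dissolved in 0.9% NaCl, diluted just before use and given ip once daily for 5 consecutive days, starting 24 h after transplant. ILS % = mean survival time of treated vs control mice, observed for 80 days.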

[2] = tested on: Mus musculus; test: Antitumor activity against ip implanted P388 leukemia in mouse after ip administration of 30 mg/kg for 5 days expressed as increase in mean life span; type: functional; conditions: 120 h, route intraperitoneal
In short: (§2)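 Saline-dissolved drug was given ip daily for 5 consecutive days, beginning 24 h post-transplant. ILS % was calculated from treated vs control mean survival time over an 80-day observation period.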

[3] = tested on: Mus musculus; test: Antitumor activity against ip implanted P388 leukemia in mouse after ip administration of 10 mg/kg for 5 days expressed as increase in mean life span; type: functional; conditions: 120 h, route intraperitoneal; in short: as §2
[4] = tested on: Mus musculus; test: Antitumor activity against ip implanted P388 leukemia in mouse after iv administration of 8 mg/kg for 5 days expressed as increase in mean life span; conditions: 120 h
[5] = tested on: Mus musculus; test: Antitumor activity against ip implanted L1210 leukemia in mouse after ip administration of 20 mg/kg for 5 days expressed as increase in mean life span; type: functional; conditions: 120 h, route intraperitoneal; in short: as §1
[6] = tested on: Mus musculus; test: Antitumor activity against ip implanted P388 leukemia in mouse after ip administration of 5 mg/kg for 5 days expressed as increase in mean life span; type: functional; conditions: 120 h, route intraperitoneal; in short: as §2
[7] = tested on: Mus musculus; test: Antitumor activity against ip implanted L1210 leukemia in mouse after ip administration of 40 mg/kg for 5 days expressed as increase in mean life span; type: functional; conditions: 120 h, route intraperitoneal; in short: as §1
[8] = tested on: Mus musculus; test: Number of survivors out of 6 ip implanted L1210 leukemia in mouse after ip administration of 80 mg/kg after 80 days; type: functional; conditions: route intraperitoneal
In short: (§3)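 Female BDF1 mice implanted ip with ascitic fluid holding 10^5 L1210 cells. Saline-dissolved drug given ip daily on days 1-5, starting 24 h after implant. Six mice per dose group, followed 80 days. Survivors/total counted at day 80; ILS % from mean survival time vs controls.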

[9] = tested on: Mus musculus; test: Number of survivors out of 6 ip implanted P388 leukemia in mouse after ip administration of 40 mg/kg after 80 days; type: functional; conditions: route intraperitoneal
In short: (§4)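 P388 leukemia, 10^6 ascitic cells implanted ip in female BDF1 mice. Drug in saline given ip for 5 consecutive days from 24 h after transplant. Groups of six per dose level. Survivors/total recorded at the 80-day end of observation; ILS % from treated/control mean survival time.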

[10] = tested on: Mus musculus; test: Antitumor activity against ip implanted L1210 leukemia in mouse after ip administration of 5 mg/kg for 5 days expressed as increase in mean life span; type: functional; conditions: Mus musculus, L1210, ip, 120 h, route intraperitoneal; in short: as §1
[11] = tested on: Mus musculus; test: Effect on ip implanted syngeneic B16 melanoma by ip administration of 30 mg/kg for 9 days measured as increase in mean life span; conditions: 216 h
[12] = tested on: Mus musculus; test: Number of survivors out of 6 ip implanted L1210 leukemia in mouse after ip administration of 20 mg/kg after 80 days; type: functional; conditions: route intraperitoneal; in short: as §3
[13] = tested on: Mus musculus; test: Antitumor activity against ip implanted P388 leukemia in mouse after iv administration of 4 mg/kg for 5 days expressed as increase in mean life span; conditions: 120 h
[14] = tested on: Mus musculus; test: Antitumor activity against ip implanted P388 leukemia in mouse after ip administration of 40 mg/kg for 5 days expressed as increase in mean life span; type: functional; conditions: 120 h, route intraperitoneal; in short: as §2
[15] = tested on: Mus musculus; test: Effect on ip implanted syngeneic B16 melanoma by ip administration for 9 days at 5 mg/kg was measured as increase in mean life span; conditions: 216 h
[16] = tested on: Mus musculus; test: Inhibition of sc implanted syngeneic colon 38 carcinoma by ip administration at 30 mg/kg on 1, 3, 5, 7, 9 days measured as inhibition ratio; type: functional; conditions: route intraperitoneal
In short: (§5)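 Tumor homogenate (70 mg) implanted into the axillary region of female BDF1 mice. Drug dissolved in 0.9% NaCl and diluted with saline just before use, then given ip on days 1, 3, 5, 7 and 9. Tumor length and width were measured by caliper on day 20 after inoculation and converted to estimated weight. Result reported as treated vs control tumor weight, T/C %.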

[17] = tested on: Mus musculus; test: Inhibition of sc implanted syngeneic colon 38 carcinoma by ip administration at 40 mg/kg on 1, 3, 5, 7, 9 days measured as inhibition ratio; type: functional; conditions: route subcutaneous; in short: as §5
[18] = tested on: Mus musculus; test: Antitumor activity against ip implanted P388 leukemia in mouse after ip administration of 80 mg/kg for 5 days expressed as increase in mean life span; type: functional; conditions: 120 h, route intraperitoneal; in short: as §2
[19] = tested on: Mus musculus; test: Antitumor activity against ip implanted P388 leukemia in mouse after ip administration of 1.25 mg/kg for 5 days expressed as increase in mean life span; type: functional; conditions: 120 h, route intraperitoneal; in short: as §2
[20] = tested on: Mus musculus; test: Antitumor activity against ip implanted L1210 leukemia in mouse after ip administration of 10 mg/kg for 5 days expressed as increase in mean life span; type: functional; conditions: Mus musculus, L1210, ip, 120 h, route intraperitoneal; in short: as §1
[21] = tested on: Mus musculus; test: Number of survivors out of 6 ip implanted P388 leukemia in mouse after ip administration of 80 mg/kg after 80 days; type: functional; conditions: route intraperitoneal; in short: as §4
[22] = tested on: Mus musculus; test: Antitumor activity against ip implanted P388 leukemia in mouse after ip administration of 20 mg/kg for 5 days expressed as increase in mean life span; type: functional; conditions: 120 h, route intraperitoneal; in short: as §2
[23] = tested on: Mus musculus; test: Antitumor activity against ip implanted L1210 leukemia in mouse after iv administration of 4 mg/kg for 5 days expressed as increase in mean life span; conditions: 120 h
[24] = tested on: Mus musculus; test: Number of survivors out of 6 ip implanted L1210 leukemia mouse, tested after 80 days at 30 mg/kg; type: functional; conditions: route intraperitoneal; in short: as §3
[25] = tested on: Mus musculus; test: Inhibition of sc implanted syngeneic colon 38 carcinoma by ip administration at 60 mg/kg on 1, 3, 5, 7, 9 days measured as inhibition ratio; type: functional; conditions: route subcutaneous; in short: as §5
[26] = tested on: Mus musculus; test: Antitumor activity against ip implanted L1210 leukemia in mouse after ip administration of 30 mg/kg for 5 days expressed as increase in mean life span; type: functional; conditions: route intraperitoneal; in short: as §1
[27] = tested on: Mus musculus; test: Antitumor activity against ip implanted L1210 leukemia in mouse after iv administration of 2 mg/kg for 5 days expressed as increase in mean life span; conditions: 120 h
[28] = tested on: Mus musculus; test: Number of survivors out of 6 ip implanted P388 leukemia in mouse after ip administration of 10 mg/kg after 80 days; type: functional; conditions: route intraperitoneal; in short: as §4
[29] = tested on: Mus musculus; test: Effect on ip implanted syngeneic B16 melanoma by ip administration for 9 days at 10 mg/kg was measured as increase in mean life span; conditions: 216 h
[30] = tested on: Mus musculus; test: Number of survivors out of 6 ip implanted P388 leukemia in mouse after ip administration of 20 mg/kg after 80 days; type: functional; conditions: route intraperitoneal; in short: as §4
[31] = tested on: Mus musculus; test: Inhibition of sc implanted syngeneic colon 38 carcinoma by ip administration at 80 mg/kg on 1, 3, 5, 7, 9 days measured as inhibition ratio; type: functional; conditions: route subcutaneous; in short: as §5
[32] = tested on: Mus musculus; test: Antitumor activity against ip implanted L1210 leukemia in mouse after ip administration of 1.25 mg/kg for 5 days expressed as increase in mean life span; type: functional; conditions: 120 h, route intraperitoneal; in short: as §1
[33] = tested on: Mus musculus; test: Effect on ip implanted syngeneic B16 melanoma by ip administration of 20 mg/kg for 9 days measured as increase in mean life span; conditions: 216 h
[34] = tested on: Mus musculus; test: Number of survivors out of 6 ip implanted L1210 leukemia in mouse after ip administration of 40 mg/kg after 80 days; type: functional; conditions: route intraperitoneal; in short: as §3
[35] = tested on: Mus musculus; test: Inhibition of sc implanted syngeneic colon 38 carcinoma by ip administration at 20 mg/kg on 1, 3, 5, 7, 9 days measured as inhibition ratio; type: functional; conditions: route subcutaneous; in short: as §5
[36] = tested on: Mus musculus; test: Number of survivors out of 6 ip implanted L1210 leukemia in mouse after ip administration of 10 mg/kg after 80 days; type: functional; conditions: route intraperitoneal; in short: as §3
[37] = tested on: Mus musculus; test: Number of survivors out of 6 ip implanted P388 leukemia in mouse after ip administration of 5 mg/kg after 80 days; type: functional; conditions: route intraperitoneal; in short: as §4

Row | Compound | ILS at 10 mg/kg [3] [%] | ILS at 20 mg/kg [5] [%] | ILS at 5 mg/kg [6] [%] | ILS at 40 mg/kg [7] [%] | Cures [9] | ILS at 5 mg/kg [10] [%] | Cures [12] | ILS at 40 mg/kg [14] [%] | ILS at 5 mg/kg [15] [%] | T/C [16] [%] | T/C [17] [%] | ILS at 1.25 mg/kg [19] [%] | ILS at 10 mg/kg [20] [%] | ILS at 20 mg/kg [22] [%] | Cures [28] | ILS at 10 mg/kg [29] [%] | Cures [30] | ILS at 1.25 mg/kg [32] [%] | ILS at 20 mg/kg [33] [%] | Cures [34] | also measured
1 | Cc1c2ccncc2c(C)c2c1[nH]c1ccc(O)cc12 | – | – | – | – | – | – | – | – | – | – | – | – | – | – | – | – | – | – | – | – | ILS at 60 mg/kg [1]: 79%; ILS at 30 mg/kg [2]: 91%
2 | Cc1c2cc[n+]([C@H]3O[C@@H](C)[C@@H](O)[C@@H](O)[C@@H]3O)cc2c(C)c2c1[nH]c1ccc(O)cc12.[Br-] (stereo in doubt; 56) | > 341 | > 248 | 109 | > 712 | 6 | 67 | 1 | > 789 | 50 | 52 | 19 | 85 | 107 | > 677 | 2 | 62 | 5 | 56 | 81 | 4 | ILS at 8 mg/kg [4]: 76%; Cures [8]: 6; ILS at 30 mg/kg [11]: 58%; ILS at 4 mg/kg [13]: 63%; ILS at 80 mg/kg [18]: > 513%; Cures [21]: 4; ILS at 4 mg/kg [23]: 38%; Cures ([24]; 30 mg/kg): 4; T/C [25]: 3%; ILS ([26]; 30 mg/kg): >693%; ILS at 2 mg/kg [27]: 9%; T/C [31]: 2%
3 | Cc1c2cc[n+]([C@@H]3OC[C@@H](O)[C@H](O)[C@@H]3O)cc2c(C)c2c1[nH]c1ccc(O)cc12.[Cl-] | > 369 | > 249 | > 212 | > 668 | 4 | 68 | 1 | > 526 | 41 | 18 | 5 | 87 | > 238 | > 585 | 2 | 61 | 4 | 46 | 87 | 4 | T/C [35]: 37%; Cures [24]: 5; ILS at 30 mg/kg ([26]; Mus musculus, L1210, ip, 120 h): > 786%; Cures [36]: 1; Cures [37]: 1

Reference: ChEMBL document CHEMBL1124260, “Synthesis and antitumor activity of quaternary ellipticine glycosides, a series of novel and highly active antitumor agents” (1988)
